# Data published in ChEMBL document CHEMBL1158600, “Phenanthrenes from Dendrobium nobile and their inhibition of the LPS-induced production of nitric oxide in macrophage RAW 264.7 cells” (Bioorg Med Chem Lett, 2010).
# System: RAW264.7
# Assay: Antiinflammatory activity in mouse RAW264.7 cells assessed as inhibition of LPS-induced NO production
# Assay type: functional, cell-based
# How it was run: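 RAW 264.7 cells seeded at 2 × 10^5 cells/mL, stimulated with 1 µg/mL LPS with or without test compound, 37 °C for 24 h. Nitrite in cell-free supernatant measured by Griess reagent (sulfanilamide in phosphoric acid plus N-(1-naphthyl)ethylenediamine), absorbance at 550 nm against sodium nitrite standard curve. IC50 for 50% NO inhibition; triplicate, mean ± SD. Viability checked by CCK assay.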
row,SMILES,IC50
1,COc1cc2ccc3cc(O)ccc3c2c(OC)c1O,35.7 µM
2,COc1cc(O)cc(CCc2ccc(OC)c(OC)c2)c1,> 50 µM
3,COc1c(O)c(O)cc2ccc3cccc(O)c3c12 [FIMBRIOL B],28.9 µM
4,COc1cc2c(c(OC)c1O)-c1ccc(O)cc1CC2 [FLAVANTHRIDIN],34.1 µM
5,COc1cc(O)cc(CCc2ccc(O)c(OC)c2)c1 [GIGANTOL],> 50 µM
6,N=C(N)NN [PIMAGEDINE],17.5 µM

# Other lines, results leading:
row,IC50,SMILES
1,20.4 µM,COc1c(O)cc2ccc3c(OC)ccc(O)c3c2c1OC
2,12 µM,COc1cc2c(c(O)c1OC)-c1ccc(O)cc1CC2 [EPHEMERANTHOL A]
3,17.6 µM,COc1c(O)c(O)cc2c1-c1c(O)cccc1CC2 [EPHENERANTHOL C]
4,19.5 µM,COc1c(O)cc2c(c1OC)-c1ccc(O)cc1CC2 [ERIANTHRIDIN]
5,26.4 µM,COc1cc(O)cc2c1-c1c(O)cccc1CC2 [HIRCINOL]
6,9.6 µM,COc1cc(O)c2c(c1)CCc1cc(O)ccc1-2 [LUSIANTHRIDIN]
7,27.6 µM,COc1cc(CCc2cc(OC)c(O)c(OC)c2)ccc1O [MOSCATILIN]
